High-throughput results: PubChem BioAssay, several laboratories
Rin1 Abl inh: blocks binding of human Rin1 to Abl | P00519+Q13671 | hit rate 0.4% among 360,000 | TR-FRET Rin1/Abl binding, biochemical | inhibition, % at 7.35 µM; in the data active = inhibition above about 5%, passing the limit was not always enough
RBBP9 inh: inhibitors of human serine hydrolase RBBP9. inhibition, % at 7.94 µM. AID 1515. O75884. hit rate 0.2% among 220,000. recombinant RBBP9, FP-Rh probe fluorescence polarization;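 active = inhibition above the campaign mean of all tested compounds plus 3 SD, cut at about 14% in these data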
Target sequence (O75884 whole entry, looked up): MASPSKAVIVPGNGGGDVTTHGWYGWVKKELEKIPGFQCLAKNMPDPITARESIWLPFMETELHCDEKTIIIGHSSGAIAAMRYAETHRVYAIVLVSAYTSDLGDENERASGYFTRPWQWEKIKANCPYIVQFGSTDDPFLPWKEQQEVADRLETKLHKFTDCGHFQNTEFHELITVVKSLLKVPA
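system = RBBP9 protein | input = RBBP9 at 2.5 µM in dispensed solution, before mixing | measured by = fluorescence polarization (mP), excitation 525 nm, emission 598 nm | incubation = enzyme-compound preincubation 30 min, then probe labeling 45 min, 25 °C | buffer or medium = Tris-NaCl-Pluronic buffer, pH 8.0 | compound = single dose 7.94 µM | also added = FP-Rh probe, 375 nM dispensing solution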
ALR H2O2 inh: human ALR oxidase inhibition via reduced H2O2. P55789. purified ALR, DTT oxidation, H2O2 HRP-luminol luminescence. inhibition, % (test concentration not listed). hit rate 3.8% among 290,000;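 active = mean replicate inhibition above about 79%, with every replicate also reaching it, limit read from the data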
PREPL inh: inhibits the human prolyl oligopeptidase-like enzyme; hit rate 0.68% among 320,000; Q4J6C6; recombinant PREPL, fluorescence polarization activity-based probe; inhibition, % at 5.96 µM; AID 2751; in the data active = inhibition above about 43%
SUMO HTRF inh: blocks human SUMOylation mediated by UBC9; P63279; HTRF SUMOylation assay, SAE1/SAE2 + UBC9, in vitro; inhibition, % at 35 µM; hit rate 0.36% among 290,000; AID 2006; in the data active = inhibition above about 50%, passing the limit was not always enough
Target sequence (P63279 whole entry, looked up): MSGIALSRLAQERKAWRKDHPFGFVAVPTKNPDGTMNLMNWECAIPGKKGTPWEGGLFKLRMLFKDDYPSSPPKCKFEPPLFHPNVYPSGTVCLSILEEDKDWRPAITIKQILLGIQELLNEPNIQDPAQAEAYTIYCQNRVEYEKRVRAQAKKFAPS
UBC13 inh: blocks human UBC13 polyubiquitin chain formation. P61088. TR-FRET. inhibition, % at 20 µM. hit rate 0.47% among 330,000; in the data active = inhibition above about 45%, passing the limit was not always enough
Target sequence (P61088 whole entry, looked up): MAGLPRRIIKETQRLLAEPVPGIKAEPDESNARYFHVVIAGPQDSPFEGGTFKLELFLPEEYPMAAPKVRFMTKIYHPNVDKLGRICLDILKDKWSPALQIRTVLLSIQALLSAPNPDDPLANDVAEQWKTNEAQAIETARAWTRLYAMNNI
Hits are given with their value; - = inactive; ? = inconclusive; . = not tested or not shown. Only some compounds are listed: those with a hit (about 4.3% of all), similar ones and a draw of the others.

SMILES	Rin1 Abl inh	RBBP9 inh	ALR H2O2 inh	PREPL inh	SUMO HTRF inh	UBC13 inh
Cc1nc2nc(SCc3ccccc3)[nH]n2c(=O)c1CCC(C)C	-	.	-	-	-	-
Cc1c(S(=O)(=O)N2CCCCC2)c(=O)n(C)c(=O)n1C	-	.	-	-	.	-
O=C(COC(=O)CSCC(=O)N1CCCCC1)Nc1ccc(Cl)cc1	-	-	89	-	-	-
Cc1cc(N/N=C/c2ccc(O)cc2O)nc(N2CCOCC2)n1	-	-	97	-	-	-
CCN(CCNC(=O)CC1Oc2ccccc2NC1=O)c1ccccc1 (stereo unspecified)	-	-	97	-	-	-
CCOC(=O)COc1ccc(Br)cc1/C=C/c1[nH]c(=O)[nH]c(=O)c1[N+](=O)[O-]	-	-	97	-	-	-
S=c1[nH]nc(CNc2ccc(Cl)cc2)n1Cc1ccccc1	-	-	98.6	-	-	-
CC(C)N(c1ccccc1)c1ccc(NC(=S)NCCN(C)C)cc1	-	-	99	-	-	-
O=C(CCCO)NNc1c2ccccc2nc2ccccc12	-	-	99	-	-	-
CCn1nc(C)cc1C(=O)Sc1cccc(Br)c1	-	-	.	-	-	-
CCC1(c2ccccc2)SCC(c2ccccc2)=NC1=O (stereo unspecified)	-	.	.	.	.	.
COc1c2ccoc2nc2c(OC)c(O)ccc12	-	-	99	-	-	-
CCN(CC)S(=O)(=O)c1ccc(C(=O)NCC2CCCCC2)cc1	-	.	-	-	-	-
Nc1cccc2c1C(=O)N(C(=O)/C=C/c1cccc(Br)c1)C2=O	-	-	.	.	-	.
COC1=C/C(=C/c2c(O)c(C#N)c3ccccn23)C=CC1=O	-	-	91	-	-	-
O=C(Nc1ccc(Nc2ccccc2)cc1)c1ccc(Cl)cc1	-	.	-	-	.	-
CCCC(C(=O)NC(C)(C)C)N(Cc1ccc(F)cc1)C(=O)c1snc(C(N)=O)c1N (stereo unspecified)	-	.	-	-	-	-
Cc1ccc(NC(=O)CSC2=C(C#N)C(c3ccco3)C3=C(CCCC3=O)N2)cc1 (stereo unspecified)	-	-	-	-	-	-
COCCn1cnnc1SCC(=O)c1ccc(S(=O)(=O)N2CCCC2)cc1	-	-	87	-	-	-
COc1ccc2c(c1OC)C(=O)N1N=C(c3ccc(O)cc3)CC21 (stereo unspecified)	-	-	99.3	-	-	-
Nc1ccc(Nc2ccccc2N)cc1	-	-	-	94.4	-	-
CCOC(=O)c1c(C)n(CC)c2ccc(OC(=O)c3ccc([N+](=O)[O-])cc3)cc12	-	-	-	49	-	-
COC(=O)c1c(N)n(CCCN2CCOCC2)c2nc3ccccc3nc12	-	-	-	-	-	-
COCc1[nH][nH]c(=O)c1C=Nc1ccc(Oc2ccccc2)cc1	-	-	99	-	-	-
Cc1nn(-c2cc(N3CCCCC3)ccc2N)c(=O)c2ccccc12	-	-	99	-	-	-
SMILES	Rin1 Abl inh	RBBP9 inh	ALR H2O2 inh	PREPL inh	SUMO HTRF inh	UBC13 inh
COc1ccc(N2CCN(C(=O)CCc3nnc4ccc(N5CCC(C)CC5)nn34)CC2)cc1	-	.	90	-	-	-
Cc1cc(C)cc(NC(=O)CSc2nc(=O)n(CCCN3CCOCC3)c3c2CCCC3)c1	-	.	96	-	.	-
CCc1ccc(NC(=O)N(CCN2CCOCC2)Cc2ccc3c(c2)CCCN3CC)cc1	-	-	99	-	-	-
COc1ccc(C(=O)NNC(=S)NC(=O)c2ccc(F)cc2)cc1Br	-	.	-	-	.	-
O=C(C[n+]1ccccc1)N/N=C/c1ccc(C(=O)O)cc1	-	.	-	-	.	-
CC(=O)Nc1ccc(NS(=O)(=O)c2ccccc2)cc1	-	-	-	-	-	-
CCOC(=O)CSc1nnc(N)s1	-	-	-	-	-	-
O=C(O)c1cc(O)c2c(c1)[C@@H]([C@H]1c3cc(C(=O)O)cc(O)c3C(=O)c3c(O[C@@H]4O[C@H](CO)[C@@H](O)[C@H](O)[C@H]4O)cccc31)c1cccc(OC3O[C@H](CO)[C@@H](O)[C@H](O)[C@H]3O)c1C2=O (stereo partly specified)	-	.	-	106.4	.	?
COc1cc(C(=O)N/N=C/c2ccc(OC(=O)c3ccccc3Cl)c(OC)c2)ccc1O	-	.	-	.	-	-
CCOC(=O)N1CCN(C(=O)c2ccc3c(=O)n(Cc4ccc(Cl)cc4)c(=S)[nH]c3c2)CC1	-	-	-	-	-	-
CC1CN(S(=O)(=O)c2cccc(C(=O)N(CCc3ccccc3)Cc3ccccc3)c2)CC(C)O1 (stereo unspecified)	-	.	-	-	.	-
Cc1ccc(NC(=O)CSCC(=O)Nc2cc(S(=O)(=O)N3CCOCC3)ccc2OC(C)C)cc1	-	.	.	.	.	.
COc1cc(-c2cc(OC)c3c(C)oc(C)c3c(=O)c2)ccc1O	-	-	91	-	-	-
OCCOCCn1c(C(CO)Nc2nc(-c3ccc(Cl)cc3)cs2)nc2ccccc21 (stereo unspecified)	-	.	95	-	.	-
CC(C)Oc1ccc(CCC(=O)N/N=C/c2ccc3c(c2)OCO3)cc1	-	.	-	-	-	-
Cc1ccc(-c2cc(-c3ccco3)c(C#N)c(=O)[nH]2)cc1	-	-	-	-	62	-
Cc1ccc(-c2csc3nc(C)n(N)c(=O)c23)o1	-	-	-	-	-	-
COc1ccc(NC(=O)CSc2nc(=O)n(CCN3CCOCC3)c3c2CCC3)cc1	-	.	98	-	.	-
N#Cc1ccccc1OCC(=O)Nc1cc(S(=O)(=O)N2CCCCC2)ccc1N1CCOCC1	-	.	.	.	.	.
CCN(Cc1ccncc1)C(=O)c1ccco1	-	.	-	-	-	-
CCN(C(=O)c1sc(N)c(C#N)c1C)C1CCCCC1	-	-	95.6	-	-	-
Cc1cc(C)cc(NC(=O)CSc2ncc(S(=O)(=O)c3ccccc3)c(=O)[nH]2)c1	.	-	99	-	-	-
Cc1ccc(Nc2nc(N)c3ccccc3n2)cc1Cl	-	.	-	-	-	-
CC(=O)Nc1ccc(SCC(=O)c2cc(C)n(-c3ccccc3F)c2C)cc1	-	-	98	-	-	-
O=C(O)[C@@H]1CCCN1C(=O)c1ccccc1N1C(=O)[C@@H]2Cc3c([nH]c4ccccc34)C(c3cccc(Cl)c3)N2C1=O (stereo partly specified)	-	.	97.4	-	-	-
SMILES	Rin1 Abl inh	RBBP9 inh	ALR H2O2 inh	PREPL inh	SUMO HTRF inh	UBC13 inh
O=C(CSc1nc(=O)n(CCN2CCOCC2)c2c1CCC2)Nc1ccc(OC(F)(F)F)cc1	-	.	97	-	.	-
CCCCC(=O)Nc1ccc2c(c1)nc1n2CCSC1	-	-	99	-	-	-
O=S(=O)(c1ccc(Cl)s1)N1CCC(Cc2ccccc2)CC1	-	-	97	-	-	-
O=C(CSc1ncnc2nc[nH]c12)c1ccc(Cl)cc1	-	.	86.8	-	-	-
COc1cc(/C=N/NC(=O)c2ccc(-n3cccc3)cc2)ccc1O	-	-	99	-	-	-
Cc1cccc(NC(=O)CSc2nc(NS(=O)(=O)c3ccccc3)cc(=O)[nH]2)c1	-	-	99	-	-	-
Cc1ccc(C(=O)CNc2cc(C)ccc2C)cc1	-	.	-	-	-	-
O=C(CN1CCOc2ccccc21)NC1CCN(Cc2ccccc2)CC1	-	-	87	-	-	-
O=S(=O)(NCc1ccc(F)cc1)c1ccc(-n2cccn2)cc1	-	.	-	-	-	-
